# Results from PubChem BioAssay AID1885 (Broad Institute, 2009).
# The campaign covered roughly 300,000 compounds. About 4,400 (1.5%) were called active.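 The calls were made as follows: active = mean inhibition across valid replicates above about 55% (limit read from the data); inconclusive = mean below that limit but half or more replicates reach it; inactive = mean below it, under half of replicates reach it.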 Shown is part of a subset that was picked to be rich in actives.
# Assay: inhibitors of intracellular T. cruzi growth, primary screen, luminescence, NIH3T3 host cells (AID 1885);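 also: signal also drops with host cell toxicity which is not excluded here; 0% = plate median of DMSO wells and 100% = zero luminescence signal; higher percent means less beta-gal luminescence so fewer parasites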
# Settings: T. cruzi beta-gal in NIH3T3, luminescence, 90 h; stronger effect = higher value; concentration not given here
# Outline: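 assay system = mouse NIH/3T3 fibroblasts infected with β-gal-expressing T. cruzi Tulahuen C4 | input = 5,000 NIH/3T3 host cells per well | buffer or medium = DMEM plus 2% FBS | timing = 3 h host attachment, then at least 90 h co-culture | measured by = GalScreen luminescence, 60 min | evaluation = luminescence reflecting intracellular parasite burden, expressed as percent inhibition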
row,SMILES,inhibition
1,Cc1ccc2nc(N(CCN(C)C)C(=O)C3=COCCO3)sc2c1,53% (inactive)
2,CC(C)(C)n1cnnc1Sc1ccc([N+](=O)[O-])cn1,-5.35% (inactive)
3,Nn1c(SCc2ccccc2)nnc1C1CCCCC1,2.33% (inactive)
4,CCn1c2c(c3ccc(OC)cc31)CCCC2=O,-5.03% (inactive)
5,CCOc1ccccc1C1CC(c2ccc(Cl)cc2)Nc2nc(N)nn21 (centres undefined),17.4% (inactive)
6,C=CS(=O)c1sc(Cl)c(N2CCOCC2)c1[N+](=O)[O-] (centres undefined),69.9% (active)
7,COC(=O)C(C(=O)Nc1cccc(Cl)c1C)C1CCCC1 (centres undefined),-20.2% (inactive)
8,CC1=C(C(=O)OC2CCCCC2)C(c2cccnc2)n2ncnc2N1 (centres undefined),61.7% (active)
9,CCOC(=O)c1cnc(-n2nc(C)cc2C)nc1NNc1cc(C)nc(-c2ccccc2)n1,54.9% (active)
10,O=C(Nc1ccc(F)c([N+](=O)[O-])c1)C1CC(=O)N(Cc2ccccc2)C1 (centres undefined),11.3% (inactive)
11,O=C(NC1CCN(Cc2ccccc2)CC1)c1ccc(Oc2cc(Cl)cc(Cl)c2)o1,44.9% (inactive)
12,CC(C)c1ccc(NC(=S)NNc2ccc(Cl)c(C(=O)O)c2)cc1,14.4% (inactive)
13,COc1ccc(N2CC(NS(=O)(=O)c3ccc4ccccc4c3)CC2=O)cc1 (centres undefined),-4.61% (inactive)
14,COc1cc(CN2CCCC(C(=O)c3ccc(SC)cc3)C2)cc(Cl)c1O (centres undefined),24.2% (inactive)
15,COc1ccccc1CC(NC(C)=O)C(=O)NC1CCN(C(=O)Nc2ccccc2Cl)CC1 (centres undefined),-13.9% (inactive)
16,CCCCOc1ccc(CSC(=N)N)cc1[N+](=O)[O-],38.2% (inactive)
17,COc1ccc(CNC(=O)C2CCN(C(=O)c3ccccc3)CC2)cc1,-1.19% (inactive)
18,Cc1ccc(C(=O)c2c(NC(=O)c3ccncc3)sc3c2CCCC3)cc1,57.9% (active)
19,CCCCCCCCCCOC(=O)Cn1c(COc2cccc(OC)c2)[n+](C)c2ccccc21,65.1% (active)
20,CC(C)Cn1c(N)c(C(=O)NCc2cccs2)c2nc3ccccc3nc21,59.8% (active)
21,O=C(CSc1ccc(-c2ccc(Br)cc2)nn1)NCC1CCCO1 (centres undefined),-13.2% (inactive)
22,Cc1nnc(SCC(=O)N/N=C/c2cn(-c3ccccc3)nc2-c2ccc(F)cc2)n1-c1ccccc1,-11.7% (inactive)
23,Cc1ccc(C(=O)NNC(=O)c2ccncc2)cc1S(=O)(=O)N1CCCCC1,-3.57% (inactive)
24,CCc1nc(NCCO)c(C#N)c2c1CCCC2,-15% (inactive)

row,SMILES,inhibition
1,O=C(COC(=O)c1c2c(nc3ccccc13)CCCC2)c1ccc(Br)s1,-9.74% (inactive)
2,CCc1ccc(S(=O)(=O)N/N=C\c2ccc([N+](=O)[O-])o2)cc1,19% (inactive)
3,CS(=O)(=O)N1CCN(C(=O)CSc2ccccc2)CC1,-1.63% (inactive)
4,CCNC(=O)COC(=O)CCNC(=O)c1cccc(C)c1,8.59% (inactive)
5,CCc1c(C)nc2c(-c3ccccc3)c(C)nn2c1Nc1ccc(NC(C)=O)cc1,54.5% (active)
6,COc1ccc(-c2nc3c(s2)CCc2onc(-c4ccc(Br)cc4)c2-3)cc1,-2.05% (inactive)
7,Cc1cc(Cl)ccc1OCc1nc(-c2ccncc2)no1,74.8% (active)
8,CCN(CC)CCn1c2c(c(SCC(=O)Nc3ccc(C(C)C)cc3)nc1=O)CCC2,9.44% (inactive)
9,Cc1ccc(NS(=O)(=O)c2ccc(C)c(NC(=O)COc3ccc4ccccc4c3)c2)c(C)c1,30.6% (inactive)
10,COc1cccc(CNC(=O)CCC2CCCN(Cc3ccc(OC(F)F)cc3)C2)c1 (centres undefined),49.4% (inactive)
11,O=C(c1ccncc1)N1CCN(S(=O)(=O)c2cccc([N+](=O)[O-])c2)CC1,25.7% (inactive)
12,Cc1c(Cl)cccc1NC(=S)N(Cc1ccccc1)Cc1cccnc1,18.3% (inactive)
13,O=C1c2ccccc2S(=O)(=O)c2cc(N3CCN(c4ccccn4)CC3)ccc21,-2.13% (inactive)
14,COc1cccc(-c2nc(CS(=O)(=O)CC(=O)NCCc3ccc(OC)c(OC)c3)c(C)o2)c1,21.5% (inactive)
15,O=C(CSc1ncn[nH]1)N/N=C/c1ccc(F)cc1,-12.6% (inactive)
16,CN(C1CCS(=O)(=O)C1)S(=O)(=O)c1ccc2ccccc2c1 (centres undefined),-3.79% (inactive)
17,Cc1ccc(NC(=O)/C(=C/c2ccc([N+](=O)[O-])cc2)NC(=O)c2ccccc2)cc1,1.7% (inactive)
18,Cc1cc(-n2nc(C)cc2C)n2nc(C)c(-c3ccccc3)c2n1,14.4% (inactive)
19,OC(COc1cccc2ccccc12)CN1CCN(c2ccccn2)CC1 (centres undefined),-13.7% (inactive)
20,O=C(NCc1ccncc1)c1ccc(NS(=O)(=O)c2cccc([N+](=O)[O-])c2)cc1,-11.6% (inactive)
21,COc1ccc(NC(=O)CSc2nnc(Cc3ccccc3)c(=O)n2N)cc1,-3.84% (inactive)
22,COc1ccc(C(=O)COC(=O)COc2ccc(C)c(C)c2)cc1,4.19% (inactive)
23,Cc1cc2c(C)nc(N/N=C/c3ccccc3)nc2o1,22.4% (inactive)
24,COc1cccc(NC(=S)N(Cc2ccc(C)cc2)Cc2ccccn2)c1,78.1% (active)

row,SMILES,inhibition
1,CC(NS(=O)(=O)c1ccc(Br)cc1)C(=O)NCC1CCCO1 (centres undefined),0.0781% (inactive)
2,C=CCOc1ccc(/C=C/C(=O)OCC(=O)NCC2CCCO2)cc1 (centres undefined),-9.89% (inactive)
3,COc1ccccc1OCC(=O)Nc1ccccc1C(=O)NC1CC1,-5.39% (inactive)
4,CSc1nc2ccccc2cc1/C=C(\C#N)c1ccc(Cl)cc1Cl,4.89% (inactive)
5,Cc1ccc(S(=O)(=O)N2CCC(C(=O)NCCC3=CCCCC3)CC2)cc1C,8.76% (inactive)
6,CN(CC(=O)Nc1cccc(F)c1)C(=O)C1CC(=O)N(CCc2ccccc2)C1 (centres undefined),-2.73% (inactive)
7,COc1ccc2sc(N(CCCN(C)C)C(=O)c3ccc(S(=O)(=O)N(C)C4CCCCC4)cc3)nc2c1,61% (active)
8,O=S(=O)(NCCS(=O)(=O)N1CCN(c2ccccc2)CC1)c1ccc(F)cc1,-2.33% (inactive)
9,COc1ccccc1CCC(=O)NNC(=O)c1ccncc1,10.4% (inactive)
10,NC(=O)C1(N2CCCCC2)CCN(C2CC(=O)N(Cc3ccc(N4CCCC4=O)cc3)C2=O)CC1 (centres undefined),7.91% (inactive)
11,COc1ccc(C(CNC(=O)c2cccc(NS(=O)(=O)c3ccc(C)c(F)c3)c2)N2CCCC2)cc1 (centres undefined),-13.1% (inactive)
12,Cc1ccc(C)c(NC(=S)NNC(=O)c2csc(C)c2)c1,6.88% (inactive)
13,CCC(=O)Nc1ccc2nn(-c3ccc(F)cc3)nc2c1,55.3% (active)
14,Cc1nnc(N/N=C/C2CC=CCC2)[nH]c1=O (centres undefined),0.195% (inactive)
15,COc1ccc(-c2cc(C(F)(F)F)nc(S(C)(=O)=O)n2)cc1OC,60.3% (active)
16,CCc1noc(C)c1C(=O)Oc1ccc(N(C)S(=O)(=O)c2ccc(C)c(C)c2)cc1,31% (inactive)
17,O=C(N/N=C/c1ccc([N+](=O)[O-])o1)c1cn(-c2ccccc2)nc1-c1ccc(F)cc1,69.4% (active)
18,N=c1c2c(-c3ccccc3)c(-c3ccccc3)n(Cc3ccccc3)c2ncn1CCCO,70.5% (active)
19,CCOC(=O)c1ccc(NC(=O)c2ccc(NC(=O)C3CCCO3)cc2)cc1 (centres undefined),3.02% (inactive)
20,Fc1ccccc1COc1ccccc1CNCc1ccncc1,65.1% (active)
21,CCOc1ccc(S(=O)(=O)N2CCC(C(=O)OCc3ccc(OC)cc3)CC2)cc1,-1.31% (inactive)
22,O=C(CN1CCN(S(=O)(=O)c2ccc(Br)cc2)CC1)Nc1ccccc1C(=O)c1ccccc1,56% (active)
23,O=C(NC(Cc1ccccc1)C(=O)N1CCCC(C(F)(F)F)C1)c1ccccc1 (centres undefined),-16.5% (inactive)
24,c1ccc(NCc2cccc3ccccc23)nc1,1.93% (inactive)

row,SMILES,inhibition
1,CCN(C(=O)COC(=O)C1CCN(S(=O)(=O)c2ccc(C)c(C)c2)CC1)C1CCS(=O)(=O)C1 (centres undefined),-2.19% (inactive)
2,COC(=O)c1ccc(SCc2ccccc2)nc1,-10.6% (inactive)
3,CCC(Oc1ccccc1)C(=O)NCc1cccnc1 (centres undefined),-4.42% (inactive)
4,Cc1ccc(NC(=O)c2c(NC(=O)CCC(=O)O)sc3c2CCCCC3)cc1,-8.68% (inactive)
5,CCN(CC)CCN(C(=O)c1cc(Cl)sc1Cl)c1nc2cc3c(cc2s1)OCO3,33.9% (inactive)
6,Cc1ccc(OCCNC(=O)CNC(=O)c2ccc(C)c(C)c2)cc1,-2.75% (inactive)
7,C/C(=N\NC(=O)Cc1ccc(Cl)cc1)c1ccccn1,64.9% (active)
8,COc1ccc(NC(=O)CSc2nc(NS(=O)(=O)c3ccc(C)cc3)cc(=O)[nH]2)cc1,7.86% (inactive)
9,COC(=O)C1(C)NC(c2ccc(F)cc2)C2C(=O)N(c3ccccc3)C(=O)C21 (centres undefined),-17.7% (inactive)
10,COc1ccc(C(O)(C2CCCCC2)C(CN2CCCC2)c2ccccc2)cc1 (centres undefined),2.61% (inactive)
11,Cc1cc(C)c2nc3nc(C)cc(C)c3c(N)c2c1,58.9% (active)
12,C=CCNC(=S)/N=c1/ccccn1Cc1ccccc1,36.1% (inactive)
13,Cc1ccc(C2CC(c3cccc(C)c3)n3nc(N)nc3N2)cc1 (centres undefined),36.3% (inactive)
14,O=C(COC(=O)/C=C/c1ccc(OC(F)F)cc1)NC1CCCCC1,-1.87% (inactive)
15,Cc1ccc(S(=O)(=O)n2cccc2CO)cc1,-12.2% (inactive)
16,COc1ccc(Cl)cc1NS(=O)(=O)c1cccc(C(=O)NC2CCC(O)CC2)c1 (centres undefined),3.45% (inactive)
17,COc1cc(/C=C2\CCCc3c2nc2ccccc2c3C(=O)O)cc(Cl)c1O,6.47% (inactive)
18,Clc1ccc(Nc2nc(-c3cccs3)cs2)nc1,42.7% (inactive)
19,Cc1cc(C)c(-c2c(O)c3ccccc3n(C)c2=O)c(C)c1,-3.11% (inactive)
20,Cc1c(NC(=O)C(C)Oc2cccc(Cl)c2)c(=O)n(-c2ccccc2)n1C (centres undefined),-6.21% (inactive)
21,CCC(C)(C)n1nnnc1C(c1cccs1)N1CCN(Cc2ccccc2)CC1 (centres undefined),5.19% (inactive)
22,Clc1ccc(-c2cc(C3CCNCC3)[nH]n2)c(Cl)c1,65.5% (active)
